Measurements published in ChEMBL document CHEMBL1153925, “Synthesis, characterization and biological activity of ring-substituted 6-benzylamino-9-tetrahydropyran-2-yl and 9-tetrahydrofuran-2-ylpurine derivatives” (Bioorg Med Chem, 2009).

Experiments:
BJ = assay: Cytotoxicity against human BJ cells after 72 hrs by MTT assay; format: ADME, cell-based
Nicotiana tabacum = assay: Cytokinin activity in tobacco callus assessed as stimulation of callus growth at 1 uM relative to 6-benzylaminopurine; format: functional
[1] = Stability assessed as compound peak area at pH 7 after 1 hr by HPLC-PDA method; format: physicochemical; conditions: read-out: Stability
Summary of the method: (§1)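 10^-2 M methanol solution diluted to 10^-4 M in McIlvaine buffer at pH 3, 4, 5, 6 or 7, then incubated at 25 °C. Direct injection onto reversed-phase C18 after 1 h and again after 24 h. Methanol/15 mM formic acid (pH 4, ammonium) gradient at 0.3 mL/min, PDA at 270 nm. Parent and released free base (m-topolin) reported as peak area %.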

[2] = Stability assessed as compound peak area at pH 6 after 1 hr by HPLC-PDA method; format: physicochemical; conditions: read-out: Stability; summary of the method: as §1
[3] = Stability assessed as compound peak area at pH 5 after 1 hr by HPLC-PDA method; format: physicochemical; conditions: read-out: Stability; summary of the method: as §1
[4] = Stability assessed as compound peak area at pH 4 after 1 hr by HPLC-PDA method; format: physicochemical; conditions: read-out: Stability; summary of the method: as §1
[5] = Stability assessed as compound peak area at pH 3 after 1 hr by HPLC-PDA method; format: physicochemical; conditions: read-out: Stability; summary of the method: as §1
[6] = Stability assessed as compound peak area at pH 7 after 24 hrs by HPLC-PDA method; format: physicochemical; conditions: read-out: Stability; summary of the method: as §1
[7] = Stability assessed as compound peak area at pH 6 after 24 hrs by HPLC-PDA method; format: physicochemical; conditions: read-out: Stability; summary of the method: as §1
[8] = Stability assessed as compound peak area at pH 5 after 24 hrs by HPLC-PDA method; format: physicochemical; conditions: read-out: Stability; summary of the method: as §1
[9] = Stability assessed as compound peak area at pH 4 after 24 hrs by HPLC-PDA method; format: physicochemical; conditions: read-out: Stability; summary of the method: as §1
[10] = Stability assessed as compound peak area at pH 3 after 24 hrs by HPLC-PDA method; format: physicochemical; conditions: read-out: Stability; summary of the method: as §1
Amaranthus = assay: Cytokinin activity in cotyledons assessed as dark induction of betacyanin synthesis at 100 uM relative to 6-benzylaminopurine; format: functional
Triticum aestivum = assay: Cytokinin activity in wheat leaf assessed as stimulation of retention of chlorophyll in excised leaves at 0.1 mM relative to 6-benzylaminopurine; format: functional
K562 = assay: Cytotoxicity against human K562 cells after 72 hrs by Calcein AM assay; format: ADME, cell-based; conditions: K562, 72 h
MCF7 = assay: Cytotoxicity against human MCF7 cells after 72 hrs by Calcein AM assay; format: ADME, cell-based; conditions: MCF7, 72 h
[11] = Stability assessed as free base release at pH 7 after 1 hr by HPLC-PDA method; format: physicochemical; conditions: pH 7, 1 h; summary of the method: as §1
[12] = Stability assessed as free base release at pH 6 after 1 hr by HPLC-PDA method; format: physicochemical; conditions: pH 6, 1 h; summary of the method: as §1
[13] = Stability assessed as free base release at pH 5 after 1 hr by HPLC-PDA method; format: physicochemical; conditions: pH 5, 1 h; summary of the method: as §1
[14] = Stability assessed as free base release at pH 4 after 1 hr by HPLC-PDA method; format: physicochemical; conditions: pH 4, 1 h; summary of the method: as §1
[15] = Stability assessed as free base release at pH 3 after 1 hr by HPLC-PDA method; format: physicochemical; conditions: pH 3, 1 h; summary of the method: as §1
[16] = Stability assessed as free base release at pH 7 after 24 hr by HPLC-PDA method; format: physicochemical; conditions: pH 7, 24 h; summary of the method: as §1
[17] = Stability assessed as free base release at pH 6 after 24 hr by HPLC-PDA method; format: physicochemical; conditions: pH 6, 24 h; summary of the method: as §1
[18] = Stability assessed as free base release at pH 5 after 24 hr by HPLC-PDA method; format: physicochemical; conditions: pH 5, 24 h; summary of the method: as §1
[19] = Stability assessed as free base release at pH 4 after 24 hr by HPLC-PDA method; format: physicochemical; conditions: pH 4, 24 h; summary of the method: as §1
[20] = Stability assessed as free base release at pH 3 after 24 hr by HPLC-PDA method; format: physicochemical; conditions: pH 3, 24 h; summary of the method: as §1

remaining at 1 h [1]: 99.9% | remaining at 1 h [2]: 99.8% | remaining at 1 h [3]: 99.5% | remaining at 1 h [4]: 99.5% | remaining at 1 h [5]: 98.8% | remaining at 24 h [6]: 99.8% | remaining at 24 h [7]: 99.3% | remaining at 24 h [8]: 99.2% | remaining at 24 h [9]: 93.9% | remaining at 24 h [10]: 39.6% | Activity [11]: 0.1% | Activity [12]: 0.2% | Activity [13]: 0.5% | Activity [14]: 0.5% | Activity [15]: 1.2% | Activity [16]: 0.2% | Activity [17]: 0.7% | Activity [18]: 0.8% | Activity [19]: 6.1% | Activity [20]: 60.4%
SMILES: Oc1cccc(CNc2ncnc3c2ncn3C2CCCCO2)c1 (stereo unspecified)
IC50 (BJ): > 100 µM | Activity (Nicotiana tabacum): 95% | Activity (Amaranthus): 100% | Activity (Triticum aestivum): 140% | IC50 (K562): 81 µM | IC50 (MCF7): > 100 µM
